Measurements as given in PMC6393846 (Future Microbiology, 2019).
Converted amounts (≈) assume the structure as drawn.

Columns and labels:
[1] = tested on: Staphylococcus epidermidis ATCC 12228; details: for reduction of the MIC of the antibiotic in the presence of PlnJK: 12.5 μM PlnJK with antibiotic versus antibiotic alone
[2] = tested on: Staphylococcus epidermidis ATCC 12228; experiment: microbe, parasite or virus in culture; details: ATCC12228
S. epidermidis = experiment: Antibiotics combined with plantaricins, summary statements; format: cell-based, Staphylococcus epidermidis; details: summary in abstract/discussion; PlnEF with antibiotic; strain not specified
In short: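 Broth microdilution with S. epidermidis grown overnight in LB at 37 °C with shaking and adjusted by viable count. Twofold antibiotic series: vancomycin and teicoplanin 0.097–50 μg/ml, gentamicin 0.0097–5 μg/ml, tetracycline 0.016–8 μg/ml. Each well also held a fixed paired plantaricin at 12.5 or 6.25 μM, each partner peptide equimolar. MIC/MBC read after 20 h.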

[3] = tested on: S. epidermidis 126 (hGISE clinical isolate); experiment: Broth microdilution MIC/MBC, clinical isolate; format: cell-based, Staphylococcus epidermidis; details: for MIC: Staphylococcus epidermidis
[4] = 12.5 μM PlnEF with antibiotic versus antibiotic alone

Compound	reduction of the MIC of the antibiotic in the presence of PlnJK [1]	MIC [2] [µg/mL]	enhancement of the effects of the antibiotic by plantaricin (S. epidermidis) [fold]	reduction of the MBC of the antibiotic in the presence of PlnEF [3, 4] [fold]	reduction of the MIC of the antibiotic in the presence of PlnEF [3, 4] [fold]	MIC [3] [µg/mL]	reduction of the MIC of the antibiotic in the presence of PlnEF [1, 4] [fold]	MBC [2] [µg/mL]
CNC(C)C1CCC(N)C(OC2C(N)CC(N)C(OC3OCC(C)(O)C(NC)C3O)C2O)O1 (stereo not drawn) [Gentamicin]	approximately sevenfold	0.31 (≈ 0.649 µM)	> 500	260	500	> 5	–	–
CN(C)[C@@H]1C(O)=C(C(N)=O)C(=O)[C@@]2(O)C(O)=C3C(=O)c4c(O)cccc4[C@@](C)(O)[C@H]3C[C@@H]12 [Tetracycline]	–	–	> 500	–	125	≥ 2	500	–
CN[C@H](CC(C)C)C(=O)N[C@H]1C(=O)N[C@@H](CC(N)=O)C(=O)N[C@H]2C(=O)N[C@H]3C(=O)N[C@H](C(=O)N[C@H](C(=O)O)c4cc(O)cc(O)c4-c4cc3ccc4O)[C@H](O)c3ccc(c(Cl)c3)Oc3cc2cc(c3O[C@@H]2O[C@H](CO)[C@@H](O)[C@H](O)[C@H]2O[C@H]2C[C@](C)(N)[C@H](O)[C@H](C)O2)Oc2ccc(cc2Cl)[C@H]1O [Vancomycin]	–	3.1 (≈ 2.14 µM)	> 30	–	–	–	–	6.25 (≈ 4.31 µM)
Teicoplanin	twofold	–	> 30	–	–	–	–	–
